# Tests used:
# Assay type in all cases: functional
# Settings in all cases: read-out: ED50 (the source's name)
# HT-29 = assay: Cytotoxicity against human HT-29 cells
# Outline: (§1)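 Standard cytotoxicity procedure from earlier work. A549 is a human lung adenocarcinoma line and HT-29 a human colon adenocarcinoma line, both grown as cell cultures. Potency is given as ED50 in µg/mL.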
# P388 = assay: Cytotoxicity against mouse P388 cells
# Outline: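 P-388 is a mouse lymphocytic leukemia line, supplied by J. M. Pezzuto (Purdue University), grown in culture and tested by the same previously described cytotoxicity procedure.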
# A549 = assay: Cytotoxicity against human A549 cells; outline: as §1
SMILES,EC50 (HT-29) [µg/mL],EC50 (P388) [µg/mL],EC50 (A549) [µg/mL]
CC(C)=CC(=O)O[C@@H]1/C=C/[C@@](C)(C/C=C/C(C)(C)O)C/C=C(/CO)CC[C@@H]2O[C@]21C [VIBSANIN P],9.97,2.25,4.62
COC(C)(C)/C=C/C[C@]1(C)/C=C/[C@@H](OC(=O)C=C(C)C)[C@]2(C)O[C@H]2CC/C(CO)=C\C1 [VIBSANIN Q],,< 10,
C=C(C)/C=C/C[C@]1(C)/C=C/[C@@H](OC(=O)C=C(C)C)[C@]2(C)O[C@H]2CC/C(CO)=C\C1 [VIBSANIN R],,< 10,
C=C(C)C(O)CC[C@]1(C)/C=C/[C@@H](OC(=O)C=C(C)C)[C@]2(C)O[C@H]2CC/C(CO)=C\C1 (some centres not stated) [VIBSANIN S],,< 10,
CC(C)=CC(=O)O[C@@H]1/C=C/[C@@](C)(C/C=C/C(C)(C)O)C/C=C(/C=O)CC[C@@H]2O[C@]21C [VIBSANIN T],,< 10,
CC(C)=CC(=O)O[C@@H]1/C=C/[C@@](C)(CCC(O)C(C)(C)O)C/C=C(/CO)C(=O)/C=C/[C@@]1(C)O (some centres not stated) [VIBSANIN U],,< 10,
C=C(C)C(O)CC[C@]1(C)/C=C/C[C@]2(C)O[C@H]2CC/C(C=O)=C\C1 (some centres not stated) [VIBSANIN V],,< 10,
CC(=O)C[C@@H]1C(=O)C(CO)=CC[C@](C)(CCC(O)C(C)(C)O)[C@H]1/C=C/OC(=O)C=C(C)C (some centres not stated) [VIBSANIN W],8.15,2.18,5.6
